Data published in paper PMC3966491 (Chemical biology & drug design, 2013).

Columns and labels:
[1] = target: AKT1 (PKB alpha) (Homo sapiens, UniProt P31749); test: AKT1 in vitro kinase assay; assay type: biochemical
Outline: (§1)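 Z′-LYTE assay. Enzyme per 10 μL reaction: AKT1 0.34–7.65 ng, AKT2 1–40 ng, or AKT3 0.56–8.3 ng. Reaction contained 2 μM Ser/Thr 06 peptide, ATP at Km, 50 mM HEPES pH 7.5, 0.01% BRIJ-35, 10 mM MgCl2 and 1 mM EGTA. After 1 h, Development Reagent A (1:2048) protease cleaved non-phosphorylated peptide. Read-out was the coumarin 445 nm/fluorescein 520 nm emission ratio; curves were fitted.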

[2] = target: AKT2 (PKB beta) (Homo sapiens, UniProt P31751); test: AKT2 in vitro kinase assay; assay type: biochemical
Outline: as §1

[3] = target: AKT3 (PKB gamma) (Homo sapiens, UniProt Q9Y243); test: AKT3 in vitro kinase assay; assay type: biochemical
Outline: as §1

[4] = target: T1, CHUK (IKK alpha) (Homo sapiens, UniProt O15111); test: IKKα; assay type: biochemical
T1 sequence (O15111 1-745): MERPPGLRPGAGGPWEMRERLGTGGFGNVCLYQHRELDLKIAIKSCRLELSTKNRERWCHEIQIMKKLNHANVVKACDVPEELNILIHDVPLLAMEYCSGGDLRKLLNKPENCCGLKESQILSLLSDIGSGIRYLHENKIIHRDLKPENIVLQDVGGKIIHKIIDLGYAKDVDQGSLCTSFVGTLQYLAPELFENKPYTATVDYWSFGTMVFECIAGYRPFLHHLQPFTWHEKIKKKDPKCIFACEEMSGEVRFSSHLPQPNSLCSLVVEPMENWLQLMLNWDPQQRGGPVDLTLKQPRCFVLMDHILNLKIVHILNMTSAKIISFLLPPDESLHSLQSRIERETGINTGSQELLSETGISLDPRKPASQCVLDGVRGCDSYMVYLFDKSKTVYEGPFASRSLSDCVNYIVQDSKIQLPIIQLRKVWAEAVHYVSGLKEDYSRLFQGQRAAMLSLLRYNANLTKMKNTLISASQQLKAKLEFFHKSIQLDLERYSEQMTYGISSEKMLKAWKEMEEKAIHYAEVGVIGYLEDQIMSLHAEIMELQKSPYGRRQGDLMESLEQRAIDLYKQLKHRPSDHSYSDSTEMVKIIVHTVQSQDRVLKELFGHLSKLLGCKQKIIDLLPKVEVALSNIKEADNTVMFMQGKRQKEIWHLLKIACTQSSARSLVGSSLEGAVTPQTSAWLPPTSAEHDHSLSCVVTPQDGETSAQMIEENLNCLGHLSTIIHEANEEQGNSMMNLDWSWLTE
Outline: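 ADAPTA ADP-detection format. Detection mix added EDTA (stop), europium-labelled anti-ADP antibody and Alexa Fluor 647 ADP tracer; ADP formation was taken from the emission ratio. Where noted, IC50 was predicted from % inhibition at 1 μM test compound, mean of two experiments.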

[5] = target: T2, IKBKB (IKK beta) (Homo sapiens, UniProt O14920); test: IKKβ; assay type: biochemical
T2 sequence (O14920 1-756): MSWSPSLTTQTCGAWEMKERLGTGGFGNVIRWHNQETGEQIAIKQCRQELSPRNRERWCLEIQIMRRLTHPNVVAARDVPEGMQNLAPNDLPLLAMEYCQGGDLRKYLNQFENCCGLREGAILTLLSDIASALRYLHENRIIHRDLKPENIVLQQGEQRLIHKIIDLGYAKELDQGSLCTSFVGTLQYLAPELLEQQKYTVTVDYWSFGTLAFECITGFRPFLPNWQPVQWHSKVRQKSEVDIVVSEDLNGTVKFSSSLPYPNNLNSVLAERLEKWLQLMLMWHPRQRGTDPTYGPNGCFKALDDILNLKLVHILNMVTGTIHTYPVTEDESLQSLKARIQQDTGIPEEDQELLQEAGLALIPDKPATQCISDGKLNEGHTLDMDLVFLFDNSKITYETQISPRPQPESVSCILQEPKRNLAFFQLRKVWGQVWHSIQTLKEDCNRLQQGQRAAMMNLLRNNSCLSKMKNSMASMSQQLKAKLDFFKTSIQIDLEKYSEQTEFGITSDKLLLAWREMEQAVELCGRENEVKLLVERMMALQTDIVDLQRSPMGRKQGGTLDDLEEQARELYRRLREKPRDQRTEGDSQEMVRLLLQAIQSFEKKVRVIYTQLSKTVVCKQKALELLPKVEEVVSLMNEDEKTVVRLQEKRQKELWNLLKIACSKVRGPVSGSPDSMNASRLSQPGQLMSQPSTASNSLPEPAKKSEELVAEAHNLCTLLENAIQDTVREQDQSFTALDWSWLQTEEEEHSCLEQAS
Outline: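 Z′-LYTE format. Development used Reagent B (1:64) protease; read-out was the coumarin 445 nm/fluorescein 520 nm emission ratio. Where noted, IC50 was predicted from % inhibition at 10 μM test compound, mean of two experiments.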

[6] = tested on: 21 protein kinases including SPHK1, SPHK2, FES and AURKB; test: in vitro selectivity against 21 protein kinases; assay type: biochemical; conditions: 21 protein kinases previously inhibited by compound 1
[7] = tested on: AKT levels and phosphorylation of its substrate PRAS40; test: Western blot of AKT pathway in melanoma UACC903 cells; assay type: cell-based, human; conditions: 4 hours
[8] = tested on: phosphorylation of IKK Ser176/180 and total IκB levels; test: Western blot of NF-κB pathway in TNF-α stimulated UACC903 cells; assay type: cell-based, human; conditions: 10 μM, 1 hour prior to TNF-α stimulation (20 ng/ml)
[9] = in vitro plasma stability; assay type: in vitro ADME
[10] = in vitro microsomal stability; assay type: in vitro ADME
[11] = tested on: Human UACC903 melanoma cells xenograft; test: in vivo melanoma xenograft study; conditions: oral gavage twice a week, 10 mg/kg and 25 mg/kg, single agent, nude mice
[12] = tested on: UACC903 xenograft tumor sections; test: TUNEL and IκB immunohistochemistry of xenograft tumor sections; assay type: in vivo, nude mice; conditions: tumors from treated mice vs vehicle, after 28 days
Outline: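 Female nude mice (6–7 weeks) received 1×10^6 UACC903 cells in PBS subcutaneously in the flank. After 4 weeks, tumours were fixed, paraffin-sectioned, immunostained (DAB, haematoxylin) or TUNEL-stained, then scanned. Scores: TUNEL-positive nuclei/area and IκB immunoscore/area; error bars SEM.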

Chain of AKT1 (PKB alpha) (P31749 whole entry): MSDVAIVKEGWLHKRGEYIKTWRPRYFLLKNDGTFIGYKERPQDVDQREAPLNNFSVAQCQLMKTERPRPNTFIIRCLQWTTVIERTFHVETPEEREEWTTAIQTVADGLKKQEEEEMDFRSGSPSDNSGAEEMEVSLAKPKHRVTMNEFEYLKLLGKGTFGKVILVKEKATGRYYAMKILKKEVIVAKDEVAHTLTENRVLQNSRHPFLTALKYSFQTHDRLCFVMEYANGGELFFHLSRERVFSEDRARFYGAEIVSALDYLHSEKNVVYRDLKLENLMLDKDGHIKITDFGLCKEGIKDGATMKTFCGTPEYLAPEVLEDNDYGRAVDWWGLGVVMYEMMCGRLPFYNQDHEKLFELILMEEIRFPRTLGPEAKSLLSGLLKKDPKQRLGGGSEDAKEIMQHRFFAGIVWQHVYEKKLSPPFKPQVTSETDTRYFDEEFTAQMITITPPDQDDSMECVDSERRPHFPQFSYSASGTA
Chain of AKT2 (PKB beta) (P31751 whole entry): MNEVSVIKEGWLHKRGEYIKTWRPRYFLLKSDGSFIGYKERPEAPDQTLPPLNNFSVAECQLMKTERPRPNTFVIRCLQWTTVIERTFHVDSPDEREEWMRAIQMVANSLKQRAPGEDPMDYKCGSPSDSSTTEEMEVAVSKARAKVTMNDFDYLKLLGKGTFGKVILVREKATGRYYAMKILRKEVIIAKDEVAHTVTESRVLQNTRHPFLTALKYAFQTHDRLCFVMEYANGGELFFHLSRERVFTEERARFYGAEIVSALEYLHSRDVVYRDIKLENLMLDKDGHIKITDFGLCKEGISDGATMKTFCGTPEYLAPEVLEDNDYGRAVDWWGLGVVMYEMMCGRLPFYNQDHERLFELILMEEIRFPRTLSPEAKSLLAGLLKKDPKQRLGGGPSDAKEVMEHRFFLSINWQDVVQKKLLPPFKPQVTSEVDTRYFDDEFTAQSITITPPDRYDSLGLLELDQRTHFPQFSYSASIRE
Chain of AKT3 (PKB gamma) (Q9Y243 whole entry): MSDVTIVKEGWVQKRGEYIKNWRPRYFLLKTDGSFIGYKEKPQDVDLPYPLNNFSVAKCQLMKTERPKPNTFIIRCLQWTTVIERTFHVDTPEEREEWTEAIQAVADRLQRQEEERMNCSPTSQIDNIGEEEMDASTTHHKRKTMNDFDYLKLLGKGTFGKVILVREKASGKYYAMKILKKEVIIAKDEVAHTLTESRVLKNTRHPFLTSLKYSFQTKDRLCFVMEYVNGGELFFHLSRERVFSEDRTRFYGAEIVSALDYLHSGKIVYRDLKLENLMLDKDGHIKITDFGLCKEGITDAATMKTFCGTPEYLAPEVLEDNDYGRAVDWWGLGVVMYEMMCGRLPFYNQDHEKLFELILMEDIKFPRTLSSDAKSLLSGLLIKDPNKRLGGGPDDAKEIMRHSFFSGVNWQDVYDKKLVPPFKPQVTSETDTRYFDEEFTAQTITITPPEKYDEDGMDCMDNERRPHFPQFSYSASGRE

Work on `O=C(/C=C/c1nc2cc(F)ccc2[nH]1)c1c(-c2ccccc2)c2cc(Cl)ccc2[nH]c1=O` [compound 42, (E)-6-chloro-3-(3-(5-fluoro-1H-benzo[d]imidazol-2-yl)acryloyl)-4-phenylquinolin-2(1H)-one] yielded an IC50 [1] of 5.01 µM, an IC50 [2] of 3.43 µM and an IC50 [3] of 6.49 µM. For the same molecule, the IC50 [4] was 6.03 µM, the IC50 [5] was 1.9 µM and the “IC50 values against all the selected kinases (in words)” value [6] was “low micromolar range”. For the same molecule, the “inhibition of AKT levels and PRAS40 phosphorylation” value [7] was “effectively inhibited”, the “inhibition of phosphorylation of IKK Ser176/180 and total IκB levels” value [8] was “effectively inhibited” and the plasma stability [9] was “favorable”. For the same molecule, the microsomal stability [10] was “favorable”, the “tumor growth in xenograft” value [11] was “Remarkable tumor growth/suppression” and the “IκB expression in tumors” value [12] was “higher IκB expression”. The “apoptosis in tumors (TUNEL staining)” value [12] was “higher levels of apoptosis”.
